This is an account of results in ChEMBL document CHEMBL1127016, “Inhibitors of the protease from human immunodeficiency virus: synthesis, enzyme inhibition, and antiviral activity of a series of compounds containing the dihydroxyethylene transition-state isostere” (J Med Chem, 1993).

Structures are written as SMILES.

Experiment [1] addresses Human immunodeficiency virus type 1 protease (Human immunodeficiency virus 1, UniProt Q72874). The experiment in a line: Inhibition of HIV-1 protease in vitro. A digest of the protocol: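 Recombinant HIV-1 protease refolded from E. coli inclusion bodies; substrate peptide H-Val-Ser-Gln-Asn-Tyr-Pro-Ile-Val-OH at 2.5 mM. 30 °C, 100 mM sodium acetate pH 5.5 (MOPS for pH 7), 10% glycerol, 5% ethylene glycol, 0.1% NP-40. Inhibitor added before enzyme, five to seven concentrations; stopped at 30 min with TFA, HPLC; Ki from Dixon plots.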

Experiment [2] deals with Vaccinia virus. The experiment in a line: Anti viral activity against vaccinia virus in CV-1 (monkey kidney) cells. The class given is functional, Orthopoxvirus vaccinia. On the set-up: concentration or dose not given beside the values.
The subject of experiment [3] is Vaccinia virus. The experiment in a line: Anti viral activity against vaccinia virus in CV-1 (monkey kidney) cells at 1 uM. The class given is functional. The following applies: Orthopoxvirus vaccinia, CV-1, in Primates.

As usually defined, the Ki is a measure of affinity in units of concentration, obtained from inhibition or displacement. Regarding `COCCOCCOc1ccccc1C(=O)N[C@@H](CC1CCCCC1)[C@@H](O)[C@H](O)[C@H](C(=O)N[C@H]1c2ccccc2CC1O)C(C)C` (stereo not given in full), the affinity in experiment [1], expressed as Ki, was 200 nM.

As a reminder, the Inhibition is the relative decrease from the control value, in per cent. For `CCC(C)[C@H](NC(=O)[C@H](C(C)C)[C@@H](O)[C@H](O)[C@H](CC1CCCCC1)NC(=O)c1ccccc1OCCOc1ccccc1)C(=O)NCc1nc2ccccc2[nH]1` (stereo not given in full), in experiment [2], the Inhibition was 86%. The compound also had a Ki in experiment [1] of 8 nM.

`CCC(C)[C@H](NC(=O)[C@H](C(C)C)[C@@H](O)[C@H](O)[C@H](CC1CCCCC1)NC(=O)c1ccccc1OCCOCCOC)C(=O)NCc1nc2ccccc2[nH]1` (stereo not given in full) gave an Inhibition in experiment [2] of 56%. The compound also registered a Ki in experiment [1] of 5 nM.

For `CC(C)[C@@H](C(=O)N[C@H]1c2ccccc2CC1O)[C@@H](O)[C@H](O)[C@H](CC1CCCCC1)NC(=O)CCOCCOc1ccccc1` (stereo not given in full), the Ki in experiment [1] is over 200 nM.

In experiment [1], `COCCOCCOc1cccnc1C(=O)N[C@@H](CC1CCCCC1)[C@@H](O)[C@H](O)[C@H](C(=O)N[C@H]1c2ccccc2CC1O)C(C)C` (stereo not given in full) gave a Ki of over 200 nM.

As a reminder, the inhibition is the relative decrease from the control value, in per cent. In turn, `CC(C)[C@@H](C(=O)N[C@H]1c2ccccc2CC1O)[C@@H](O)[C@H](O)C(CC1CCCCC1)NC(=O)c1ccccc1OCSc1ccccc1` (stereo not given in full) registered an inhibition at 1 µM in experiment [3] of 0%. The same compound returned a Ki in experiment [1] of 200 nM.

On to `CC(C)[C@@H](C(=O)N[C@H]1c2ccccc2CC1O)[C@@H](O)[C@H](O)C(CC1CCCCC1)NC(=O)c1ncccc1OCSc1ccccc1` (stereo not given in full), for which the inhibition at 1 µM in experiment [3] came to 0%. The affinity in experiment [1], expressed as Ki, was 600 nM.

In experiment [2], `CCC(C)[C@H](NC(=O)[C@H](C(C)C)[C@@H](O)[C@H](O)[C@H](CC1CCCCC1)NC(=O)c1ncccc1OCCOCCOC)C(=O)NCc1nc2ccccc2[nH]1` (stereo not given in full) displayed an Inhibition of 0%. Further, affinity in experiment [1] was put at a Ki of 100 nM.

In experiment [1], `CC[C@H](C)[C@H](NC(=O)[C@H](C(C)C)[C@@H](O)[C@H](O)[C@H](CC1CCCCC1)NC(=O)C1CCCCC1)C(=O)NCc1ccccn1` came in with a Ki of 22 nM.

`CCC(C)[C@H](NC(=O)[C@H](C(C)C)[C@@H](O)[C@H](O)C(CC1CCCCC1)NC(=O)c1ncccc1OCSc1ccccc1)C(=O)NCc1nc2ccccc2[nH]1` (stereo not given in full) showed an inhibition at 1 µM in experiment [3] of 0%. The Ki in experiment [1] came out at 140 nM.

Take `COCCOCCOCCOc1ccccc1C(=O)NC(CC1CCCCC1)[C@@H](O)[C@H](O)[C@H](C(=O)N[C@H]1c2ccccc2CC1O)C(C)C` (stereo not given in full): the Ki in experiment [1] is over 200 nM.

In experiment [1], `COCCOCCOCCOc1cccnc1C(=O)NC(CC1CCCCC1)[C@@H](O)[C@H](O)[C@H](C(=O)N[C@H]1c2ccccc2CC1O)C(C)C` (stereo not given in full) displayed a Ki of over 200 nM.

Turning to `CCC(C)[C@H](NC(=O)[C@H](C(C)C)[C@@H](O)[C@H](O)C(CC1CCCCC1)NC(=O)c1ccccc1OCCOCCOCCOC)C(=O)NCc1nc2ccccc2[nH]1` (stereo not given in full), in experiment [3], testing at 1 µM gave an inhibition of 65%. Moreover, the affinity in experiment [1] corresponds to a Ki of 10 nM.

For `CCC(C)[C@H](NC(=O)[C@H](C(C)C)[C@@H](O)[C@H](O)C(CC1CCCCC1)NC(=O)c1ncccc1OCCOCCOCCOC)C(=O)NCc1nc2ccccc2[nH]1` (stereo not given in full), in experiment [3], the inhibition at 1 µM worked out at 0%. Moreover, the affinity in experiment [1] corresponds to a Ki of 100 nM.

Turning to `CC(C)[C@@H](C(=O)N[C@H]1c2ccccc2CC1O)[C@@H](O)[C@H](O)[C@H](CC1CCCCC1)NC(=O)c1ccccc1OCCOc1ccccc1` (stereo not given in full), the inhibitory constant (Ki) in experiment [1] was over 200 nM.

In turn, `CC[C@H](C)[C@H](NC(=O)[C@H](C(C)C)[C@@H](O)[C@H](O)[C@H](CC1CCCCC1)NC(=O)c1ccccc1)C(=O)NCc1nc2ccccc2[nH]1` gave a Ki in experiment [1] of 36 nM.

For `CCC(C)[C@H](NC(=O)[C@H](C(C)C)[C@@H](O)[C@H](O)[C@H](CC1CCCCC1)NC(=O)CCOCCOc1ccccc1)C(=O)NCc1nc2ccccc2[nH]1` (stereo not given in full), the Inhibition in experiment [2] is listed as 65%. The compound further returned a Ki in experiment [1] of 4 nM.

`CCC(C)[C@H](NC(=O)[C@H](C(C)C)[C@@H](O)[C@H](O)C(CC1CCCCC1)NC(=O)C(Cc1c[nH]cn1)NC(=O)COc1cccc2ccccc12)C(=O)NCc1ccccn1` (stereo not given in full) yielded a Ki in experiment [1] of under 1 nM.

In experiment [1], `CC(C)[C@@H](C(=O)N[C@H]1c2ccccc2CC1O)[C@@H](O)[C@H](O)[C@H](CC1CCCCC1)NC(=O)c1ncccc1OCCOc1ccccc1` (stereo not given in full) returned a Ki of over 200 nM.

Turning to `CCC(C)[C@H](NC(=O)[C@H](C(C)C)[C@@H](O)[C@H](O)[C@H](CC1CCCCC1)NC(=O)c1ncccc1OCCOc1ccccc1)C(=O)NCc1nc2ccccc2[nH]1` (stereo not given in full), the Inhibition in experiment [2] was 0%. Further, the Ki in experiment [1] is over 200 nM.

In the case of `CCC(C)[C@H](NC(=O)[C@H](C(C)C)[C@@H](O)[C@H](O)C(CC1CCCCC1)NC(=O)c1ccccc1OCSc1ccccc1)C(=O)NCc1nc2ccccc2[nH]1` (stereo not given in full), the inhibition at 1 µM in experiment [3] amounted to 86%. In experiment [1], affinity was put at a Ki of 5 nM.

For the compound `CCC(C)[C@H](NC(=O)[C@H](C(C)C)[C@@H](O)[C@H](O)[C@H](CC1CCCCC1)NC(=O)c1ccc(C)cc1OCCOc1ccccc1)C(=O)NCc1nc2ccccc2[nH]1` (stereo not given in full), the Inhibition in experiment [2] came to 48%. For the same compound, the Ki in experiment [1] came out at 48 nM.

As for `CC(C)[C@@H](C(=O)N[C@H]1c2ccccc2CC1O)[C@@H](O)[C@H](O)[C@H](CC1CCCCC1)NC(=O)c1ccccc1` (stereo not given in full), the Ki in experiment [1] worked out at 16 nM.
